Laboratory results reported in the RNAGym collection of RNA variant scans (doi:10.1126/science.aae0568).
This sample holds only a part of the variants without activity.

B1: tRNA (parent)
chain: GUUCCGUUGGCGUAAUGGUAACGCGUCUCCCUCCUAAGGAGAAGACUGCGGGUUCGAGUCCCGUACGGAACG

Variants of: B1
Experiment: yeast fitness relative to wild type (ratio to wild type); higher = fitter; tRNA-Arg(CCU), competitive growth, 37 C, YPD
Procedure, shortened: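 Gene amplicons from the start population and from each of six end populations were read by 100-nucleotide paired-end sequencing. Those end populations came from pooled Saccharomyces cerevisiae strains carrying tRNA-Arg(CCU) gene variants at the native locus, competed in YPD at 37°C for 24 hours. Fitness relative to wild type was worked out from changes in genotype frequencies. Genotypes needed ≥ 100 starting reads, and estimates < 0.5 were set to 0.5.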

Variant | yeast fitness
C5U G44A U64G | 0.532
C5U C22U C27G A65U | ≤ 0.5
C5U C29A C62A | ≤ 0.5
C5U G18C A40G A43C U54A | 0.72
G6A C34A A40U U59G | ≤ 0.5
G6A C24G C31G C34U | ≤ 0.5
C5U U8A G18A A69C | ≤ 0.5
C5U G23C U32C A42G U54A | ≤ 0.5
C5U G17A A36U U47A C66U | 0.58
C5U G12A G48A | 1.18
C5U U28A C34U G41A | ≤ 0.5
G6A A37G | 0.722
C5U G17C C30A G50A C66G | ≤ 0.5
G6A A14G A45G | 0.797
C5U U28C C29U G63C A65U | ≤ 0.5
C5U G18C G52C | ≤ 0.5
G6A C11A U19A | 0.53
G6A A14G C66A | ≤ 0.5
G6A C11U A21C U28A C62U | ≤ 0.5
G6A C62A | 0.873
C5U G18C C22A G51C | 0.562
C5U U13C U19A A21U C24A U54C U59C A69G | 0.524
C5U C22U C27U C33U | ≤ 0.5
G6A A15C C27A A43G | 0.592

Variant | yeast fitness
C5U U7A U35A A36U A45U | ≤ 0.5
C5U U28G C62U A65G | ≤ 0.5
G6A C22G C24U U47A A70C | ≤ 0.5
G6A A45G A70U | 0.775
G6A A14U | 0.663
G6A A14C | 0.674
C5U U19A C30A A42C U64C | ≤ 0.5
G6A A36U A45U | ≤ 0.5
C5U C31A C34U A43G | 0.77
C5U C30G U64A | 0.578
C5U U32C G39A C60U C61G | 0.527
G6A A21G C55U C66U | ≤ 0.5
C5U G17A | 0.929
C5U C49G | 0.919
C5U G23C C55A | 0.566
C5U C22G C46A C60G | ≤ 0.5
G6A C27A A36G A70U | ≤ 0.5
C5U G50C U54C | ≤ 0.5
G6A C22G A57C C66A | ≤ 0.5
G6A A20C A36C U47A G48C U54G A65C | ≤ 0.5
C5U G9A G10C G25A C33G G39A | ≤ 0.5
C5U U13A A15G A20G C22G C46G G51A | ≤ 0.5
C5U U26C A69C | 0.655
C5U C31A U32C A37C G50C A69C | 0.731

Variant | yeast fitness
G6A A21C U47A G56A | ≤ 0.5
C5U G39C | 0.769
C5U G10C C27G U28C G39C C46G A69U | ≤ 0.5
C5U G18C C22U G50A U54C | ≤ 0.5
G6A A20C C31U C33G | ≤ 0.5
C5U C27A A42U C49G | 0.763
C5U U35G U47A G48A | ≤ 0.5
G6A C30G C55G | ≤ 0.5
G6A A40U | 0.823
C5U C31U C61G | 0.549
G6A C55U | 0.677
C5U U32A A43G | ≤ 0.5
C5U C22U C27U A42G C55A C60A A70U | 0.57
C5U C30A U53A C62U | 0.659
G6A C31U A36G | ≤ 0.5
G6A C22G | 0.702
C5U C24U | 0.99
G6A A21U U26G A70C | 0.569
C5U U26A C55G C61A | ≤ 0.5
G6A A21G C33G A57U C62U | ≤ 0.5
G6A C11U A43U C62G C66A A69C | ≤ 0.5
G6A A69U | 0.916
C5U G56A C61A | ≤ 0.5
C5U C24U G52U C55A | ≤ 0.5

Variant | yeast fitness
C5U U35A G44A | 0.558
G6A A14U C22U A37G | ≤ 0.5
C5U U13A C61U | 0.624
C5U G38C | 0.719
C5U C24U G44C | 0.528
C5U C24U C33U G44C G68A | ≤ 0.5
C5U G41C | 0.91
G6A A15U A69U A70U | ≤ 0.5
C5U U35G A45U A57C | ≤ 0.5
G6A C11G | 0.738
C5U G38C C60U | ≤ 0.5
C5U U8C A21G A42U G58A | 0.726
C5U G39A U53A | ≤ 0.5
C5U C31G C49U C61G | ≤ 0.5
C5U G17A A40U A42C C49A G56A | ≤ 0.5
G6A C11A A15G C49G G51C | ≤ 0.5
C5U C24U A36G C46A U47C C55A G67A | ≤ 0.5
C5U U8A G18C C29U A45C | 0.554
C5U G6A | 0.884
C5U C30G A36U G51A G52A | 0.524
G6A A20U C62U A65G | ≤ 0.5
G6A A15C A20U A57U | ≤ 0.5
C5U C31A A40G | 0.743
C5U G18A A42C | 0.674

Variant | yeast fitness
G6A A15U G18C G23C A43G C60U | ≤ 0.5
C5U U32C C49U | 0.842
C5U U26C A40U | ≤ 0.5
G6A G9C A14C C27A C31U C34A A42C C46G | ≤ 0.5
G6A A14G C22G U35G A40C A70G | ≤ 0.5
C5U C31U G50A C55G | 0.57
G6A C22U U53G | 0.653
G6A C49A G63A | ≤ 0.5
C5U C55G C61A | ≤ 0.5
G6A C29G A43U | ≤ 0.5
G6A A20U G52C | ≤ 0.5
G6A C62U C66A | 0.548
C5U U8C A20G C30A C61A G67U | ≤ 0.5
G6A C29G G38C A40G A45C | ≤ 0.5
C5U C34A G38C A70C | 0.608
G6A C24U C49U C61G C66U A69U | ≤ 0.5
C5U G17C C30A | 0.548
G6A C22G U47A | ≤ 0.5
G6A A15U C22A | ≤ 0.5
G6A A45G G67U | 0.687
C5U U16C A40G A43G G63C A69G | ≤ 0.5
G6A C11A A36G C61U C66U | ≤ 0.5
C5U C29G | 0.64
G6A C24U C31A A43C G58C U64G | ≤ 0.5

Variant | yeast fitness
C5U C22U G52A U53C U59G C61G C62U | ≤ 0.5
G6A A14G C24A A36G A45U | ≤ 0.5
C5U C27A C33G A45C G50C G58A | 0.514
C5U U8C A20G C30A A57U C61U | ≤ 0.5
C5U G12A C29U | 0.565
C5U C34A G50A U59G C62A | ≤ 0.5
C5U G58C U59C A70G | ≤ 0.5
G6A C61A C62U A65U A69C | ≤ 0.5
G6A A21C U47A G68A | ≤ 0.5
C5U G10A U13A A15G G50C A57G | ≤ 0.5
C5U G6C G39A A45U C46G | 0.626
C5U C29A A37U G38A | ≤ 0.5
C5U G9C A36G | 0.538
C5U C33A A36C A37C A43G A70U | ≤ 0.5
C5U U7C C30A A42C | 0.583
G6A C30U U35C | ≤ 0.5
C5U C30A | 0.889
G6A C29A | 0.647
C5U U16C U59G | ≤ 0.5
C5U U16C | 0.972
C5U U16G | 0.809
C5U C34G C61U C66U | ≤ 0.5
C5U C33U A45G C61U | ≤ 0.5
C5U U35C | 0.811

Variant | yeast fitness
G6A C62A A70C | 0.636
C5U C34G U64A | ≤ 0.5
C5U C31A A45C | 0.681
C5U U19G U53A | 0.529
C5U G9C C34U C60G | ≤ 0.5
C5U G39C C46U C49U G56A G68C | 0.669
G6A C27G A57C C66G | ≤ 0.5
C5U U7A C62A | ≤ 0.5
G6A C24U C46U | 0.764
C5U U13G A42U | 0.627
C5U C22U C34A A42U G44C C61A | ≤ 0.5
C5U C27U C34U G44A | 0.547
C5U C22U C33U C49U C62G | ≤ 0.5
C5U U32C | 0.892
G6A C22G C33A A36C A43G C55G | ≤ 0.5
C5U C33U A65G | 0.63
G6A C24A G38A G39C | ≤ 0.5
C5U C22G C31G U54G | ≤ 0.5
G6A A15C U28A C31G U64A C66U G68C | ≤ 0.5
C5U C49A C60G | 0.754
G6A C29G U32C | 0.548
C5U C24U A40C | 0.634
C5U C24U A40G | 0.637
